Experimental data as given in ChEMBL document CHEMBL4680178, “Design, synthesis and biological evaluation of new ganglioside GM3 analogues as potential agents for cancer therapy” (Eur J Med Chem, 2020).
The source made the active and inactive calls. The rule behind the calls is not given here.

What was measured:
Type in all cases: functional, cell-based
[1] = tested on: HCT-116; assay: Antiproliferative activity against human HCT-116 cells assessed as inhibition of cell growth after 48 hrs by MTT assay; conditions: HCT-116, 48 h
Method in brief: (§1)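 Cells grown in RPMI-1640 with 10% heat-inactivated FBS at 37 °C, 5% CO2, seeded at 8×10^3/well, treated 48 h with compound at 20, 200, 400, 1000 μM or DMSO vehicle. MTT (5 mg/mL solution) added for 4 h at 37 °C; absorbance read at 570 nm. IC50 from three independent experiments, mean ± SD.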

[2] = tested on: K562; assay: Antiproliferative activity against human K562 cells assessed as inhibition of cell growth after 48 hrs by MTT assay; conditions: K562, 48 h; method in brief: as §1
[3] = tested on: B16; assay: Antimigratory activity against mouse B16 cells assessed as inhibition of cell migration at 6.25 to 25 uM measured after 24 hrs by scratch wound healing assay; conditions: dose 6.25-25 µM
Method in brief: (§2)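 Near-confluent monolayers (1.5×10^5 cells per well, RPMI-1640 + 10% FBS) scratched with a pipette tip, washed twice with serum-free RPMI-1640, then exposed to compound in fresh FBS-containing medium (DMSO solvent control) for 24 h. Wounds photographed by inverted microscopy; migration expressed as wound width at 24 h / wound width at 0 h (%). Triplicate.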

[4] = tested on: B16-F10; assay: Antimigratory activity against mouse B16-F10 cells assessed as inhibition of cell migration at 6.25 to 25 uM measured after 24 hrs by scratch wound healing assay; conditions: dose 6.25-25 µM; method in brief: as §2

Structure (SMILES) | IC50 [1] [µM] | IC50 [2] [µM] | inhibition [3] | inhibition [4]
CCCCCCCCCCCCC/C=C/[C@@H](O)[C@H](CO[C@@H]1O[C@H](CO)[C@@H](O[C@@H]2O[C@H](CO[C@]3(C(=O)O)C[C@H](O)[C@@H](NC(C)=O)[C@H]([C@H](O)[C@H](O)CO)O3)[C@H](O)[C@H](O)[C@H]2O)[C@H](O)[C@H]1O)NC(=O)CCCCCCCCCCCCCCCCC | 201 | 201 | Active | Active
CCCCCCCCCCCCC/C=C/[C@@H](O)[C@@H](N)CO[C@@H]1O[C@H](CO)[C@@H](O[C@@H]2O[C@H](CO[C@]3(C(=O)O)C[C@H](O)[C@@H](NC(C)=O)[C@H]([C@H](O)[C@H](O)CO)O3)[C@H](O)[C@H](O)[C@H]2O)[C@H](O)[C@H]1O | 150 | 149 | Active | Active
